System: MS2 coat protein
Experiment: apparent Kd, MS2 coat protein; higher = weaker binding; RNA-MaP array; FMN 200 µM where present
Summary of the method: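 The apparent Kd is reported as the median of filtered per-cluster binding-curve fits. To get these curves, designs transcribed by stalled E. coli RNA polymerase on Illumina sequencing-chip clusters were titrated with SNAP-549-labelled MS2 coat protein from 0.7 or 1.5 nM, doubling to 3 µM. Titrations were run without and then with constant ligand in 100 mM Tris-HCl pH 7.5, 80 mM KCl, 4 mM MgCl2, BSA, DTT, yeast tRNA and Tween-20, and green signal was normalised to red-channel RNA signal and control-cluster median Fmax.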

[1] = designed as: OFF switch for flavin mononucleotide, no ligand
[2] = ligand present: flavin mononucleotide, designed as: OFF switch for flavin mononucleotide
[3] = designed as: ON switch for flavin mononucleotide, no ligand
[4] = ligand present: flavin mononucleotide, designed as: ON switch for flavin mononucleotide

Sequence	apparent Kd [1]	apparent Kd [2]	apparent Kd [3]	apparent Kd [4]
UUGACGGCAGGAUAUACAUGAGGAUCACCCAUGUAAAUUUUUCGUUUAACUUGAAUGUGUAGAAGGGCCAAAAC	22.7 nM	19.5 nM		
AGUGUCAUCGAGAAGGCCUCAACAUGAGGAUCACCCAUGUUGCAAAAUGGGAGGAUAUCGCGCGUUCAAAAACGUUUCGUAGCA			42.3 nM	17.6 nM
AAUAUAAAGAGCUGGUACUCAAUAACAUGAGGAUCACCCAUGUAGGAUAUCAGCACGAUAAGUGCUGAGAAGGACAUCCAGCUC	16.6 nM	29.4 nM		
GGAUUACAUGAGGAUCACCCAUGUGAGGAUAUCGAUGUCCUGUCUUUCGUGCGGGACUCGAGAAGGCACUUGGA	45.2 nM	141 nM		
CCUAAGGACACAGGAUAUAGCGUGGUGGGUGGGCUCCAACGACGAGCGGCGCUAGAAGGGUGACCACAUGAGGAUCACCCAUGU			668 nM	205 nM
AAACAGGCAGGAUAUACAUGAGGAUCACCCAUGUGCAUAAACUGGCUGCGUCCGAAUCGUAGAAGGGCCUGCAU	502 nM	126 nM		
GUGCAAACAUGAGGAUAUGUAUUAAAUAAUAAUACAGAAGGCAUGUCAAAUGACAUGAGGAUCACCCAUGUUGGCAAAAUGCGC			144 nM	29.7 nM
UUGUGGGAGCAGGAUAUCUUAUUUUUUUUUUGUGGAGAAGGGCUGACAUGAGGAUCACCCAUGUGGUCCUAGAU	28.2 nM	27.9 nM		
UGUUGUUCCGCAGGAUAUGUAUUGGAUUACAAUACAGAAGGGCGAUAACAUGAGGAUCACCCAUGUGUGGACAAUAAGGAAGAG			708 nM	67.1 nM
CAGCGAUAGCUGAACAAUCUAUCUGAGGAUAUCAUGAAUAAACAUGAGGAUCACCCAUGUAAAUAUGAGAAGGCAGAUAGAUUG			4.82 nM	4.78 nM
AUCAGCUCGUCAGGAUAUACGUCACUGCGUCAGCUGUGUGGUAAGAUCACAUGAGGAUCACCCAUGUAGAAGGGACGAGCUGAU	15.3 nM	295 nM		
UCGCUUGAAGGAUAUACGAUUCGUUGUGUUCGUGUCACCUGACAUGAGGAUCACCCAUGUAGAAGGUCACGCAG	18.6 nM	24.6 nM		
AAGAAGGACGCAGGAUAUCCAGGACCUCCCGCAGGAGAAGGGCGAGACAUGAGGAUCACCCAUACAUGAGGAUCACCCAUGUAG	17.3 nM	18.4 nM		
GGAGCAGGGUGAGGAUAUGUAAAAUUCGAAAGGACAGAAGGCACUUAACCAACAUGAGGAUCACCCAUGUAGGCGACGGCACCA			30 nM	21.8 nM
UUGGUACAUGAGGAUCACCCAUGUGGGUCGGUCGCAGGAUAUGCCCGUGGGCGCUUGCGGGCAGAAGGGUGCCGUA			392 nM	102 nM
CUCUUGUUAGGAUAUCAAACUGGCAGCGGAGCUGGCAGAAGUGAGAAGGGACAUGAGGAUCACCCAUGUAAGAA	69.2 nM	228 nM		
GGUUGACAAAGUCAACCAAUUCGAACAUGAGGAUCACCCAUGUAGGAUAUGCUACUCAAAGAGUAGCAGAAGGACAUGUGCCUU	34.3 nM	188 nM		
GUUUAGUGAGGAUAUGCGGCAUCGAUCGAGCGCGGUCGGCUACAGAAGGCACAUGAGGAUCACCCAUGUUUCUC	41 nM	278 nM		
CGAUAUAUGAAGGGCGAACACGCACAUGAGGAUCACCCAUGUAGAAGGCGAUCCGCAACGCGGAUCGAGGAUAUAUAGUAUACA	35.6 nM	42.4 nM		
UUACCUCAUGAGAAGGCGAUCAUGAAACAUGAUCGAGGAUAUCAUGUAAACAUGAGGAUCACCCAUGUAUGGGUAUUAUGGUAA			166 nM	44.1 nM
UGUCGGAGCAGAGGAUAUACAUGAGGAUCACCCAUGUAAUAAAGUGAAGCCUGAAAACAGGCAAUGUAGAAGGCUGCUCCGACA	11.5 nM	85 nM		
GGUCGUCACAUGAACAUGAGGAUCACCCAUGUAACUAGACAUGAGGAUAUGGAUCCUAAUUGGAUCCAGAAGGCAUGGACGACC			203 nM	31.2 nM
GUCUUAUUACAGAAGGUGUUUUACAUGAGGAUCACCCAUGUUUUAAUGUUUAAAUUUGAUAUUUACAAGGAUAUGUACUAAUCU			27.7 nM	19.4 nM
GUAGCUAUCGGAGGAUAUUCAUUAAACAUGAGGAUCACCCAUGUUAAAUUGGGAGAAGGCCGAUAGCUACAAGAGCGAAAGCUC			7.16 nM	5.45 nM
UGACAUAUAUAGAAGGGUAGUAGGGUAUUACAUGAGGAUCACCCAUGUAUUAUAGGAUAUGUAUAAAGUUAUUAUUCAAGUAAA	15.8 nM	13 nM		
GCCUGCCGUGGCACGGUAGCACCGGAGGAUAUCCGCGUCGGUCAUGACAUGAGGAUCACCCAUGUGGAGAAGGCUGGUUUGUCC	10.8 nM	21.2 nM		
CUGGUUAGUCAGGAUAUCGUGUGGGUAAUUGUACGAGAAGGGACGACAUGAGGAUCACCCAUGUGGUCUUUGGG	24.8 nM	56.2 nM		
CAGAGGAUGUAAGGAUAUCGUCAGGAAUACUGACGAGAAGGUACAUGAGGAUCACCCAUGUAACUCUAAUAAUAAUAACCUCUG	12.6 nM	16.4 nM		

Sequence	apparent Kd [1]	apparent Kd [2]	apparent Kd [3]	apparent Kd [4]
AAGAAGUCAGGAUAUCCAGCUCGUCACUUGCGUGAUGAGUUGGAGAAGGGACAUGAGGAUCACCCAUGUAAAGC	47.9 nM	45.7 nM		
GGAUCCGCUUCCGCCACAUGAGGAUCACCCAUGUGUAUGAACAGAAGGGCGACCUCAAAGAGGGCGCAGGAUAUGUACUCGUAC			78.3 nM	48.6 nM
AAUUCACAUGAGGAUCACCCAUGUCAGGAUAUGCUGACGCGGGUUUCGGUGCGUGUUGGCAGAAGGGACAGCUA	193 nM	204 nM		
GAGAAACAUGAGGAUCACCCAUGUGAGGAUAUGCGUACGUUGUCCGUAGGCGACGUGCGCAGAAGGCGCAAAGG	83.9 nM	118 nM		
GUGGUUGUCGUAGGAUAUGUAGGAUAUUCCUACAUGAGGAUCACCCAUGUUCGCAUGGAAGAAGGACAGAAGGACGAUGACCAA			1160 nM	9.11 nM
GGUUGUCAUAGUCAUCCUUUCCGUACAUGAGGAUCACCCAUGUAGGAUAUGCUACUCAAAGAGUAGCAGAAGGGCGUGUGUCUU	17.2 nM	18.8 nM		
CUGUUGUGGUACUGCAUGGCUUGGAGAGAAGGGUGAUUCACAUGAGGAUCACCCAUGUAGGACUUACAGGAUAUUUCCGGGUCU			62.6 nM	100 nM
UUAUACGUUGAGGAUAUGCGACUUUGUAUAGUUGUAGAAGGCGAUACAUGAGGAUCACCCAUGUUUAUGGGCAU	323 nM	554 nM		
UGAGGACAUGAGGAUCACCCAUGUAGGCCACAAUCAGGAUAUGCAUUAAGGUACCUAAGAGUAGAAGGGAUUCGAG			82.1 nM	75.6 nM
UUAAUUAAUUAAUUAUACAUGAGGAUCACCCAUGUAAGUGAUCAGGAUAUCAGCUCGAAUAGAGCUGAGAAGGGAUACAUGUAA			199 nM	111 nM
GGACGCUAAGGAUAUACAUGAGGAUCACCCAUGUAGCCCGAAAGGGCGCGUUCCUUCUGUAGAAGGUGGCUAAA	17 nM	25.4 nM		
CGCGAUGCGGUUGGCCCUGGGCGAGAGGAUAUGGGCAGCGAGACAUGAGGAUCACCCAUGUUUUCUCAGAAGGCUCGAGCAGGC			181 nM	17.1 nM
AAUAACAGAGGAUAUACUGUUUUAUGUGUUUGUUAUUUUGAACAUGAGGAUCACCCAUGUAGAAGGCUGAAUGA	28.9 nM	29.7 nM		
CUUAUGUCAGGAUAUCAGUAGUAAAAAAAAAAAAUUACUACUGAGAAGGGACAUGAGGAUCACCCAUGUCCAUU	30.9 nM	31.2 nM		
GGAUAGGACAGAGGAUAUACGUGCUAGUGAUACUAGCAAAAUUUCCUCACAUGAGGAUCACCCAUGUAGAAGGCUGUCCUAUCG	15.5 nM	453 nM		
UCUACAUAGAUUCAUCAAUACAGUAAGGAUAUGAGAUACAUGAGGAUCACCCAUGUGCAUGUGAAUUAGAAGGUACAAUUAACU	15.7 nM	12.8 nM		
ACCAGGGAUUCAGGAUAUAUUAGCCGAGGCCGCGUAGAAGGGAAAUCCUGACAUGAGGAUCACCCAUGUCGACCCGCCUUCCAC			22.8 nM	24.2 nM
AGUAGAUCAGGAUAUACAUGAAAGAUCAAAAUGUCCAAUCUACAUGAGGAUCACCCAUGUAGAAGGGAUCUACA	17.1 nM	23 nM		
UGGUACUAGGGAGGAUAUGGGAAGAUACAUGAGGAUCACCCAUGUUUAAGAAUGCCGAGAGGCAACUAGAAGGCCCUAGUAACU			461 nM	20.2 nM
AGUAAAGGCCUGAGGUGUCCGAACAUGAGGAUCACCCAUGUAGAGGAUAUAGGUGGAAGUGACGCCUAGAAGGCUACGUGUCAU	8.8 nM	11 nM		
GUUUAGUGAGGAUAUGUGGCGUGGAUCGAGCGCGGUCUGCUACAGAAGGCACAUGAGGAUCACCCAUGUUUCUC	166 nM	329 nM		
AAUUUACAGGGAGGAUAUACAUGAGGAUCACCCAUGUAAUCAUAUGAUAUUUUUUUUGUAUGAGUGUAGAAGGCCCAACUACCA	10.7 nM	11 nM		
AAACAUGUCCGAGGAUAUCUGGAAACACUUUCAAGAGAAGGCGGACAUGAGGAUCACCCAUGUCUCUCCUCAUCAACUACAAAU	8.71 nM	49.3 nM		
GUAUAUAGUGUGAGGAUAUGCUGGUCCUUGGAUCAGCAGAAGGCACAUGAGGAUCACCCAUGUAGUUUAUUAUU	25 nM	80.3 nM		
AAGUUUUUACAAGGAUAUCAUUUGUUUCUAAAUUCAACAUGAGGAUCACCCAUGUAACAAUGGAGUGAGAAGGUGUGUUGGCAA			101 nM	84.6 nM
GGAUAGGACAGAGGAUAUACGUGCUAGAGAUACUAGCAAGAUUUCCUCACAUGAGGAUCACCCAUGUAGAAGGCUGUCCUAUCG	13.2 nM	348 nM		
AAUAUGAGCUGGAAUAACCUCAAAACAUGAGGAUCACCCAUGUAGGAUAUCAGCACGAUAAGUGCUGAGAAGGACAACCAGCUC	13.9 nM	18.1 nM		

From the EternaBench riboswitch data
